This sample holds only a part of the variants without activity.
B1: tRNA (parent)
chain: GUUCCGUUGGCGUAAUGGUAACGCGUCUCCCUCCUAAGGAGAAGACUGCGGGUUCGAGUCCCGUACGGAACG

Variants of: B1
Experiment: yeast fitness relative to wild type (ratio to wild type); higher = fitter; tRNA-Arg(CCU), competitive growth, 37 C, YPD
Summary of the method: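 A pool of Saccharomyces cerevisiae strains, each with a tRNA-Arg(CCU) gene variant at the native genomic locus, was competed in YPD at 37°C for 24 hours across six parallel replicates. The variants had been chemically synthesised at a 3% per-site mutation rate over 69 sites, and gene amplicons before and after competition were read by 100-nucleotide paired-end sequencing. Darwinian fitness relative to wild type rested on changes in genotype frequencies. Genotypes required ≥ 100 starting reads, and estimates < 0.5 were set to 0.5.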

Variant	yeast fitness
GUUCCGUUGGCGUAAUGGUAACGCGUCUACCUCCUCAGGAGAAGACUGCGGGUUUGAGUCACGUACGGAACG	≤ 0.5
GUUCCGUUGGCGUAAUGGUAACGCGUCGCCCUCCUAAGGAGAAGACUGCGGAUUCGAGUCCCGUACGGAACG	0.681
GUUCCGUUGGCGUAAUGGUAACGCGUCGCCCUCCUAAGGAGAAGAUUGCGGGUUCGAGUACCGUACGGAACG	≤ 0.5
GUUCCGUUGGCGUAAUGGUAACGCGUCGCGCUCCUAAGGCGUAGACUGCGGGUUCGAGUCCCGUACGGAACG	≤ 0.5
GUUCCGUUGGCGUAAUGGUAACGCGUCGCCCUCCUAAGGAGAAGACUGCGGGUUCGAGUCCCGUACAGAACG	0.69
GUUCCGUUGGCGUAAUGGUAACGCGUCGCCCUCCUAAGCAGAAGACUGCGGGUUGGAGUCCCGUACGGAACG	≤ 0.5
GUUCCGUUGGCGUAAUGGUAACGCGUCGCCCUCCUAAGGAGAAGACUGCGGGUUUGAGUCCCGUACCGAACG	≤ 0.5
GUUCCGUUGGCGUAAUGGUAACGCGUCGCCUUCCUAAGGAGAAGACUGCGGGUUCGAGUCCCGUACGGUACG	0.524
GUUCCGUUGGCGUAAUGGUAACGCGUCGCGCUCCUAAGGAGAAGACUGUGGGUUCGAGUCCCGCACGGAACG	≤ 0.5
GUUCCGUUGGCGUAAUGGUAACGCGUCGCCCUCCUAAGGAGAAGACUGCGGGUUCGAGUCCCGGACGGAACG	0.628
GUUCCGUUGGCGUAAUGGUAACGCGUCGCCCUCCUAAGGAGAAGACUGCGGGUUCGUGUCCCGUACGGAUCG	0.721
GUUCCGUUGGCGUAAUGGUAACGCGUCGCCCUCUUAAAGAGAAGACUGCGGGUUCGAGUCCCGUACGGAACG	≤ 0.5
GUUCCGUUGGCGUAAUGGUAACGCGUCGCCCUCAUAAGGAGAAGACUGCGGGUUCGAGUCCCGUACGGAACG	0.568
GUUCCGUUGGCGUAAUGGUAACGCGUCGCCCACCUAACGAGAGGACUGCGGGUUCGAGUCCCGUACGGAACG	0.551
GUUCCGUUGGCGUAAUGGUAACGCGUCGCCCUCCUAAGGAGAAGACUACGGGUUCGAGUCCCGUACCGGACG	≤ 0.5
GUUCCGUUGGCGUAAUGGUAACGCGUCGCCCUCCUAGGGAGAAGACUGCGGGUUCGAGUCCCGUACGGAACG	0.586
GUUCCGUUGGCGUAAUGGUAACGCGUCGCCCUCCUAAAGGGAAGACUGCGGGUUCAAGUCCUGUACGGAACG	≤ 0.5
GUUCCGUUGGCGUAAUGGUAACGCGUCGCCCUCCUUAGGAGAAGAUUGCGGGUUCGAGUCUCGUACGGAACG	≤ 0.5
GUUCCGUUGGCGUAAUGGUAACGCGUCGCCCUCGUAAGGAGAACACUGCGGGUUCGAGUCGCGUACGGAACG	0.558
GUUCCGUUGGCGUAAUGGUAACGCGUCGCCCUCCUAAAGAGAAGACUGCGGGUUCGCGUCCCGUACGGAACG	≤ 0.5
GUUCCGUUGGCGUAAUGGUAACGCGUCGCCCUCCUAAGGAGAAGACUGCGAGUUCGAGUCCGGUACGGAACG	≤ 0.5
GUUCCGUUGGCGUAAUGGUAACGCGUCGCCCCCCUAAGGAGAAGACUGGGGCUUCGAGUCCCGUACGGAACG	≤ 0.5
GUUCCGUUGGCGUAAUGGUAACGCGUCGCCCUCCUAAAGGGAAGACUGCGGGUUCAAGUCCCGUACGGAACG	0.626
GUUCCGUUGGCGUAAUGGUAACGCGUCGCCCUCCUAAGGAGAAGACUGCGGGUUCGAGUCCUGUACGGAACG	0.737
GUUCCGUUGGCGUAAUGGUAACGCGUCGACCUCCUAAGGAGAAGACUGCGGGUUCAAGUCCCGUACGGAACG	≤ 0.5

Variant	yeast fitness
GUUCCGUUGGCGUAAUGGUAACGCGUCGCCCUCCUAAGGAGAAGACUGCCGGUUCGUGUCCAGUACGGAACG	0.619
GUUCCGUUGGCGUAAUGGUAACGCGUCGCCCUCCUACGGAGAAGACUGCGGGUUUGAGUCCCGUUCGGAACG	≤ 0.5
GUUCCGUUGGCGUAAUGGUAACGCGUCGCCCUCCUAAGGAGAAGACUGCGCGUUCGAGUCCCGAAUGGAACG	≤ 0.5
GUUCCGUUGGCGUAAUGGUAACGCGUCGACCUCCUAAGGACAUGACCGCGGGUUCGAGUCCCGUAGGGAACG	≤ 0.5
GUUCCGUUGGCGUAAUGGUAACGCGUCGCCCACCUAACGAGAAGACUGCGGGUUCGAGUCCCGUACGGAACG	0.653
GUUCCGUUGGCGUAAUGGUAACGCGUCUACCUCCUCAGGAGAAGACUGCGGCUUCGAGUCCCGUACGGAACG	0.545
GUUCCGUUGGCGUAAUGGUAACGCGUCGCCCUCCUAAGGUGAAGACUGCGGGUUCGAGUCCCGUACGGCACG	0.629
GUUCCGUUGGCGUAAUGGUAACGCGUCGCCCUCCUAAGGAGAAGACUGCGGGUUGGAGUCCCGUACGGAACG	≤ 0.5
GUUCCGUUGGCGUAAUGGUAACGCGUCGCCCUCCUAGGGAGAAGACUGCCGGUUCGAGUCCCGUACGGAACG	0.528
GUUCCGUUGGCGUAAUGGUAACGCGUCGCGCUCCUAAGGAGAAGACUGCGGGAUCGAGUCUCGUACGGAACG	≤ 0.5
GUUCCGUUGGCGUAAUGGUAACGCGUCUACCUCCUCAGGAGAAGACUGCGGGUUCGAGUCCCGUACGAAACG	≤ 0.5
GUUCCGUUGGCGUAAUGGUAACGCGUCGCCCUCCUAAGGACAAGACUGCGGGUUCAAGUCCCGUACGGAACG	0.562
GUUCCGUUGGCGUAAUGGUAACGCGUCGCACUCCUAAGGAGAAGACUGCGGGUUCGAGUCCCGUACGGAACG	0.645
GUUCCGUUGGCGUAAUGGUAACGCGUCGCCGUCCUAAGGAGAAGACUGCGGGUUCGCGUCCCGUAUGGAACG	≤ 0.5
GUUCCGUUGGCGUAAUGGUAACGCGUCGCCCUGCUAAGGAGAAGACUGCGGGUUCGAGUCCCGUACGCAACG	≤ 0.5
GUUCCGUUGGCGUAAUGGUAACGCGUCGCCCUCCUAAGGAGAGAACUGCGGGUUCGAGUCCCGUACGGAACG	≤ 0.5
GUUCCGUUGGCGUAAUGGUAACGCGUCGCCCUCCUAAGGAGAAGACUGCUGGUUCGAGUGCCGUACGGAACG	≤ 0.5
GUUCCGUUGGCGUAAUGGUAACGCGUCUACCUCCUCAGGAGAAGACUGCGGGUUCGAGUCCCGUACGGAACG	0.634
GUUCCGUUGGCGUAAUGGUAACGCGUCGCCCUCGUAAGGAGAACACUGCGGGUUCGAGUCCCGGACGGAACG	≤ 0.5
GUUCCGUUGGCGUAAUGGUAACGCGUCGACCUCCUAAGGAGAAGACUGCGGGUUCGAGUCCCGUACGGAACG	≤ 0.5
GUUCCGUUGGCGUAAUGGUAACGCGUCGGCCUCCUAAGGAGAAGACUGCGGGUUCGAGUCCCGUACGGAACG	0.608
GUUCCGUUGGCGUAAUGGUAACGCGUCGCCCUCCUAAGGAGAAGACUGCGCGUUCGAGUCCCGAAUGGCACG	0.583
GUUCCGUUGGCGUAAUGGUAACGCGUCGCCCUCCUAAGGAGAAGACUGCGGGUUCGAGUCCCGUAUGGAACG	0.778
GUUCCGUUGGCGUAAUGGUAACGCGUCGCCUUCCUAAGGAGAAGACUGCGGGUUCGAGUCCCGUACGGAUCG	0.543
GUUCCGUUGGCGUAAUGGUAACGCGUCGCCCUCGUGAGGAGAACACUGCGGGUUCGAGUCGCGUACGGAACG	≤ 0.5

Variant	yeast fitness
GUUCCGUUGGCGUAAUGGUAACGCGUCGCCGUCCUAAGGAGAAGACUGCGGGUUCGAGACGCGUACGGAACG	≤ 0.5
GUUCCGUUGGCGUAAUGGUAACGCGUCGCCUUCCUAAGGAGAAGACUGGGGGUUCGAGUCCCGUACGGAACG	≤ 0.5
GUUCCGUUGGCGUAAUGGUAACGCGUCGCCCACCUAAGGAGAAGACUGCGGGUUCGAGUCCCGUACGGAACG	0.678
GUUCCGUUGGCGUAAUGGUAACGCGUCGCCCUCCUAAGGACAAGACUGCGGGUUCGAGUCCCGUACGGAACG	0.551
GUUCCGUUGGCGUAAUGGUAACGCGUCGCCCUCCUAAGGAGAAGACUGCCGGUUCGAGUCCCGUACGGAACG	0.637
GUUCCGUUGGCGUAAUGGUAACGCGUCGCCCUCCUAAGGAGAAGACUGCGGGUUCGAGUCCUGUAGGGAACG	0.568
GUUCCGUUGGCGUAAUGGUAACGCGUCUACCUCCUGAGGAGAAGCCUGCGGGUUCAAGUCCCGUACGGAACG	≤ 0.5
GUUCCGUUGGCGUAAUGGUAACGCGUCGCCCUCCUAAGGAGAAGACCGCGGGUUCGAGUCCCGUACGGAACG	0.824
GUUCCGUUGGCGUAAUGGUAACGCGUCGCCCUCCUAAGGAGAAGACUGCGGGUUCGAGUCGCGUACGGAACG	0.634
GUUCCGUUGGCGUAAUGGUAACGCGUCGCCCUCCUAAGGAGAAGACUGCGGGUUCGAGUCUCGUACGGAACG	0.808
GUUCCGUUGGCGUAAUGGUAACGCGUCUACCUCCUCAGGAGAAGACUGCGGGUUCGAAUCCCGUACGGAACG	≤ 0.5
GUUCCGUUGGCGUAAUGGUAACGCGUCGCCCUCCUACGGAGAAGACUGCGGGUUUGAGUCCCGUACGGAACG	≤ 0.5
GUUCCGUUGGCGUAAUGGUAACGCGUCGCCCUCCUAAGGUGAAGACUGCGGGUUCAAGUCCCGUACGGAACG	1.02
GUUCCGUUGGCGUAAUGGUAACGCGUCGCCCUGCUAAGGAGAAGCCUGCGGGUUCGAGUCCCGUACGGAACG	0.607
GUUCCGUUGGCGUAAUGGUAACGCGUCGCCCUCCUAACGAGAGGACUGCGGGUUCGAGCGCCGUACGGAACG	≤ 0.5
GUUCCGUUGGCGUAAUGGUAACGCGUCGCCCUCCUAAGGAGAAGACUGCGGGUUCGCGUCCCGUCCGGAACG	≤ 0.5
GUUCCGUUGGCGUAAUGGUAACGCGUCGCCCUCUUAAGGAGAAGUCUGCGGGUUCGAGUCCCGUACGGAACG	0.52
GUUCCGUUGGCGUAAUGGUAACGCGUCGCCUUCCUAAGGAGAAGACUGCGGGUUCGAGUCCCGUACGAAACG	≤ 0.5
GUUCCGUUGGCGUAAUGGUAACGCGUCGCCUUCCUAAGGAGAAGACUGCGGGUUCGAGUCCCGUAUGGAACG	≤ 0.5
GUUCCGUUGGCGUAAUGGUAACGCGUCGCCCUCCGAAGGAGAAGUCUGCGGGUUCGAGUCCCGUACGGAACG	≤ 0.5
GUUCCGUUGGCGUAAUGGUAACGCGUCGCCCUCCUAAGGAGAAGACUAGUGGUUCGAGUCCCGUACGGAACG	0.611
GUUCCGUUGGCGUAAUGGUAACGCGUCUACCUCCUUAGGAGAAGACUGCGGGUUCGAGUCUCGUACAUAACG	≤ 0.5
GUUCCGUUGGCGUAAUGGUAACGCGUCGCCCUCCUAAGGAGUAGACUGCGGGUUCGAGUCCCGUACGGAACG	0.71
GUUCCGUUGGCGUAAUGGUAACGCGUCGCCUUCCUAAGGAGAAGACUGCGGGUUCGAGUCCCGUACGGAACG	0.544
GUUCCGUUGGCGUAAUGGUAACGCGUCGCCGUCCUAAGGAGAAGACUGCGGGUUCGAGUCCCGUACGGAACG	0.629
